Results as given in ChEMBL document CHEMBL1255417, “Correlation between in vitro activity of posaconazole and in vivo efficacy against Rhizopus oryzae infection in mice” (Antimicrob Agents Chemother, 2010).
≈ marks a conversion by molar mass, not a printed value. Calls of active or inactive are those of the source. No cut-off for these calls is given here.

Experiments:
[1] = system: Rhizopus arrhizus; assay: Antifungal activity against drug-susceptible Rhizopus oryzae UTHSC 02-439 after 24 to 48 hrs; assay type: functional
[2] = system: Rhizopus arrhizus; assay: Antifungal activity against drug-intermediate Rhizopus oryzae UTHSC 05-3032 at 5 ug by disk diffusion assay; assay type: functional; conditions: read-out: DIZ
Procedure, shortened: (§1)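 Neo-Sensitabs tablet diffusion on Mueller-Hinton agar, following the guidelines for molds. Tablets were 9 mm in diameter and held 5 µg of drug. The read-out was inhibition zone diameter in mm.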

[3] = system: Rhizopus arrhizus; assay: Antifungal activity against drug-susceptible Rhizopus oryzae UTHSC 06-4035 by broth microdilution method; assay type: functional
Procedure, shortened: (§2)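 Posaconazole MIC in ug/ml, determined by broth microdilution following the CLSI guidelines for moulds (M38-A2).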

[4] = system: Rhizopus arrhizus; assay: Antifungal activity against drug-susceptible Rhizopus oryzae UTHSC 04-2459 at 5 ug by disk diffusion assay; assay type: functional; conditions: read-out: DIZ
Procedure, shortened: (§3)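 Neo-Sensitabs tablet diffusion on Mueller-Hinton agar, following guidelines for molds; 9 mm tablets containing 5 µg posaconazole; inhibition zone diameter measured in mm; zone breakpoints applied at 24 h.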

[5] = system: Rhizopus arrhizus; assay: Antifungal activity against drug-susceptible Rhizopus oryzae UTHSC 02-2882 at 5 ug by disk diffusion assay; assay type: functional; conditions: read-out: DIZ; procedure, shortened: as §1
[6] = system: Rhizopus arrhizus; assay: Antifungal activity against drug-susceptible Rhizopus oryzae UTHSC 04-2459 by broth microdilution method; assay type: functional
Procedure, shortened: (§4)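 CLSI broth microdilution for filamentous fungi (M38-A2); MIC recorded in µg/ml against clinical isolates; breakpoints applied at 24 h.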

[7] = system: Rhizopus arrhizus; assay: Antifungal activity against drug-susceptible Rhizopus oryzae UTHSC 05-1679 at 5 ug by disk diffusion assay; assay type: functional; conditions: read-out: DIZ; procedure, shortened: as §3
[8] = system: Rhizopus arrhizus; assay: Antifungal activity against drug-susceptible Rhizopus oryzae UTHSC 06-731 by broth microdilution method; assay type: functional
[9] = system: Rhizopus arrhizus; assay: Antifungal activity against drug-susceptible Rhizopus oryzae UTHSC 2868 at 5 ug by disk diffusion assay; assay type: functional; conditions: read-out: DIZ
[10] = system: Rhizopus arrhizus; assay: Antifungal activity against drug-susceptible Rhizopus oryzae UTHSC 02-2882 after 24 to 48 hrs; assay type: functional
[11] = system: Rhizopus arrhizus; assay: Antifungal activity against drug-susceptible Rhizopus oryzae UTHSC 05-1502 after 24 to 48 hrs; assay type: functional
Procedure, shortened: (§5)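 Minimum fungicidal concentration: 20 µl from each microdilution well showing complete inhibition (optically clear) plated on potato dextrose agar, incubated 35°C for 24 to 48 h; MFC taken as lowest drug concentration giving no growth.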

[12] = system: Rhizopus arrhizus; assay: Antifungal activity against drug-intermediate Rhizopus oryzae UTHSC 07-365 after 24 to 48 hrs; assay type: functional
[13] = system: Rhizopus arrhizus; assay: Antifungal activity against drug-susceptible Rhizopus oryzae UTHSC 05-1679 after 24 to 48 hrs; assay type: functional; procedure, shortened: as §5
[14] = system: Rhizopus arrhizus; assay: Antifungal activity against drug-susceptible Rhizopus oryzae UTHSC 03-511 by broth microdilution method; assay type: functional; procedure, shortened: as §4
[15] = system: Rhizopus arrhizus; assay: Antifungal activity against drug-susceptible Rhizopus oryzae UTHSC 04-278 after 24 to 48 hrs; assay type: functional; procedure, shortened: as §5
[16] = system: Rhizopus arrhizus; assay: Antifungal activity against drug-susceptible Rhizopus oryzae UTHSC 05-1679 by broth microdilution method; assay type: functional; procedure, shortened: as §4
[17] = system: Rhizopus arrhizus; assay: Antifungal activity against drug-susceptible Rhizopus oryzae UTHSC 06-3827 after 24 to 48 hrs; assay type: functional
Procedure, shortened: (§6)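 Minimum fungicidal concentration taken from the broth microdilution plates. From each well with complete inhibition (optically clear), 20 ul is plated on potato dextrose agar. Plates are incubated at 35°C for 24 to 48 h. The MFC is the lowest drug concentration giving no growth.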

[18] = system: Rhizopus arrhizus; assay: Antifungal activity against drug-intermediate Rhizopus oryzae UTHSC 04-3109 infected in OF1 mouse assessed as reduction in kidney fungal load at 10-30 mg/kg, po bid treated 24 hrs after fungal infection; assay type: functional, organism-based
Procedure, shortened: (§7)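 Tissue burden in immunosuppressed male OF1 mice, using cyclophosphamide 200 mg/kg i.p. plus 5-fluorouracil 150 mg/kg i.v. on day −1. Mice received 2 × 10^4 CFU i.v. by tail vein, then oral gavage at 10, 20 or 30 mg/kg BID from 24 h post-challenge, with ceftazidime cover; untreated controls. Groups of 10 were killed on day 4. Kidneys and brains were homogenized in 2 ml saline, serially diluted 10-fold, plated on PDA and counted after 24 h at 35°C.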

[19] = system: Rhizopus arrhizus; assay: Antifungal activity against drug-susceptible Rhizopus oryzae UTHSC 06-89 infected in OF1 mouse assessed as increase in mouse survival at 20-30 mg/kg, po bid treated 24 hrs after fungal infection; assay type: functional, organism-based
[20] = system: Rhizopus arrhizus; assay: Antifungal activity against drug-susceptible Rhizopus oryzae UTHSC 04-1241 after 24 to 48 hrs; assay type: functional; procedure, shortened: as §5
[21] = system: Rhizopus arrhizus; assay: Antifungal activity against drug-intermediate Rhizopus oryzae infected in OF1 mouse assessed as mouse survival at 30 mg/kg, po bid treated 24 hrs after fungal infection; assay type: functional
Procedure, shortened: (§8)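 Survival model in male OF1 mice, 30 g. Mice were immunosuppressed 1 day before infection with cyclophosphamide 200 mg/kg i.p. plus 5-fluorouracil 150 mg/kg i.v., then infected i.v. via lateral tail vein with 2 × 10^4 CFU in 0.2 ml saline. Oral gavage at 10, 20 or 30 mg/kg BID began 24 h post-challenge for 7 days. Ceftazidime 5 mg/day s.c. was given days 1–7. Groups of 10 were checked daily for 20 days; untreated controls.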

[22] = system: Rhizopus arrhizus; assay: Antifungal activity against drug-susceptible Rhizopus oryzae UTHSC 06-1301 after 24 to 48 hrs; assay type: functional; procedure, shortened: as §6
[23] = system: Rhizopus arrhizus; assay: Antifungal activity against drug-susceptible Rhizopus oryzae UTHSC 05-2447 at 5 ug by disk diffusion assay; assay type: functional; conditions: read-out: DIZ; procedure, shortened: as §3
[24] = system: Rhizopus arrhizus; assay: Antifungal activity against drug-susceptible Rhizopus oryzae UTHSC 04-278 at 5 ug by disk diffusion assay; assay type: functional; conditions: read-out: DIZ; procedure, shortened: as §3
[25] = system: Rhizopus arrhizus; assay: Antifungal activity against drug-susceptible Rhizopus oryzae UTHSC 05-1817 at 5 ug by disk diffusion assay; assay type: functional; conditions: read-out: DIZ; procedure, shortened: as §3
[26] = system: Rhizopus arrhizus; assay: Antifungal activity against drug-susceptible Rhizopus oryzae UTHSC 05-3580 by broth microdilution method; assay type: functional; procedure, shortened: as §2
[27] = system: Rhizopus arrhizus; assay: Antifungal activity against drug-intermediate Rhizopus oryzae UTHSC 03-285 after 24 to 48 hrs; assay type: functional
[28] = system: Rhizopus arrhizus; assay: Antifungal activity against drug-susceptible Rhizopus oryzae UTHSC 06-1351 at 5 ug by disk diffusion assay; assay type: functional; conditions: read-out: DIZ
Procedure, shortened: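 Neo-Sensitabs tablet diffusion on Mueller-Hinton agar, run per the mould guidelines. Tablets are 9 mm in diameter and carry 5 ug posaconazole. The read-out is the inhibition zone diameter in mm.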

[29] = system: Rhizopus arrhizus; assay: Antifungal activity against drug-susceptible Rhizopus oryzae UTHSC 05-1502 at 5 ug by disk diffusion assay; assay type: functional; conditions: read-out: DIZ; procedure, shortened: as §3
[30] = system: Serum; assay: Drug level in human serum at 400 mg, po bid; assay type: ADME, organism-based; conditions: in vivo
[31] = system: Rhizopus arrhizus; assay: Antifungal activity against drug-intermediate Rhizopus oryzae UTHSC 04-3109 at 5 ug by disk diffusion assay; assay type: functional; conditions: read-out: DIZ; procedure, shortened: as §1
[32] = system: Rhizopus arrhizus; assay: Antifungal activity against drug-susceptible Rhizopus oryzae UTHSC 06-731 at 5 ug by disk diffusion assay; assay type: functional; conditions: read-out: DIZ
[33] = system: Rhizopus arrhizus; assay: Antifungal activity against drug-susceptible Rhizopus oryzae UTHSC 03-299 after 24 to 48 hrs; assay type: functional
[34] = system: Rhizopus arrhizus; assay: Antifungal activity against drug-intermediate Rhizopus oryzae UTHSC 05-3032 infected in OF1 mouse assessed as reduction in brain fungal load at 10-30 mg/kg, po bid treated 24 hrs after fungal infection; assay type: functional, organism-based; procedure, shortened: as §7
[35] = system: Rhizopus arrhizus; assay: Antifungal activity against drug-intermediate Rhizopus oryzae UTHSC 04-3109 infected in OF1 mouse assessed as increase in mouse survival at 20-30 mg/kg, po bid treated 24 hrs after fungal infection; assay type: functional, organism-based; procedure, shortened: as §8
[36] = system: Rhizopus arrhizus; assay: Antifungal activity against drug-intermediate Rhizopus oryzae UTHSC 04-3109 after 24 to 48 hrs; assay type: functional

CC[C@@H]([C@H](C)O)n1ncn(-c2ccc(N3CCN(c4ccc(OC[C@@H]5CO[C@@](Cn6cncn6)(c6ccc(F)cc6F)C5)cc4)CC3)cc2)c1=O [POSACONAZOLE]
MFC [1]: 0.5 µg/mL (≈ 0.713 µM) | zone of inhibition at 5 µg/disc [2]: 14 mm | MIC [3]: 0.5 µg/mL (≈ 0.713 µM) | zone of inhibition at 5 µg/disc [4]: 18 mm | zone of inhibition at 5 µg/disc [5]: 22 mm | MIC [6]: 1 µg/mL (≈ 1.43 µM) | zone of inhibition at 5 µg/disc [7]: 18 mm | MIC [8]: 0.5 µg/mL (≈ 0.713 µM) | zone of inhibition at 5 µg/disc [9]: 19 mm | MFC [10]: 0.5 µg/mL (≈ 0.713 µM) | MFC [11]: 1 µg/mL (≈ 1.43 µM) | MFC [12]: 16 µg/mL (≈ 22.8 µM) | MFC [13]: 0.5 µg/mL (≈ 0.713 µM) | MIC [14]: 0.25 µg/mL (≈ 0.357 µM) | MFC [15]: > 16 µg/mL | MIC [16]: 0.5 µg/mL (≈ 0.713 µM) | MFC [17]: 16 µg/mL (≈ 22.8 µM) | Activity [18]: Active | Activity [19]: Active | MFC [20]: 0.5 µg/mL (≈ 0.713 µM) | Activity [21]: 10% | MFC [22]: 1 µg/mL (≈ 1.43 µM) | zone of inhibition at 5 µg/disc [23]: 17 mm | zone of inhibition at 5 µg/disc [24]: 18 mm | zone of inhibition at 5 µg/disc [25]: 25 mm | MIC [26]: 0.5 µg/mL (≈ 0.713 µM) | MFC [27]: > 16 µg/mL | zone of inhibition at 5 µg/disc [28]: 25 mm | zone of inhibition at 5 µg/disc [29]: 21 mm | Drug uptake [30]: < 1 µg/mL | zone of inhibition at 5 µg/disc [31]: 14 mm | zone of inhibition at 5 µg/disc [32]: 17 mm | MFC [33]: > 16 µg/mL | Activity [34]: inactive | Activity [35]: Active | MFC [36]: > 16 µg/mL
